In ChEMBL document CHEMBL1154753, “N-sulfonylanthranilic acid derivatives as allosteric inhibitors of dengue viral RNA-dependent RNA polymerase” (J Med Chem, 2009):
Activity calls are given as the source filed them. The calls are words filed in the database; no cut-off is given here.

How the values were obtained:
[1] = Inhibition of Dengue virus recombinant […] RNA dependent RNA polymerase using […] by SPA
Outline: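 Purified recombinant dengue 2 NS5 polymerase at 50 nM, preincubated 1 h at room temperature with compound over a range of concentrations and annealed poly(C)/biotin-oligo G template. Buffer: 50 mM Tris-HCl pH 7.0, 10 mM KCl, 2 mM MgCl2, 2 mM MnCl2, 1 mM β-mercaptoethanol, 0.05% CHAPS. Stopped with EDTA and streptavidin SPA beads, then scintillation counting. Duplicates, average of at least two experiments.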

[2] = Inhibition of HCV RNA dependent RNA polymerase; parameters: species or system Hepacivirus hominis
[3] = target: T1, DNA polymerase alpha catalytic subunit (Homo sapiens, UniProt P09884); assay: Inhibition of human DNA polymerase alpha
T1 sequence (P09884 whole entry): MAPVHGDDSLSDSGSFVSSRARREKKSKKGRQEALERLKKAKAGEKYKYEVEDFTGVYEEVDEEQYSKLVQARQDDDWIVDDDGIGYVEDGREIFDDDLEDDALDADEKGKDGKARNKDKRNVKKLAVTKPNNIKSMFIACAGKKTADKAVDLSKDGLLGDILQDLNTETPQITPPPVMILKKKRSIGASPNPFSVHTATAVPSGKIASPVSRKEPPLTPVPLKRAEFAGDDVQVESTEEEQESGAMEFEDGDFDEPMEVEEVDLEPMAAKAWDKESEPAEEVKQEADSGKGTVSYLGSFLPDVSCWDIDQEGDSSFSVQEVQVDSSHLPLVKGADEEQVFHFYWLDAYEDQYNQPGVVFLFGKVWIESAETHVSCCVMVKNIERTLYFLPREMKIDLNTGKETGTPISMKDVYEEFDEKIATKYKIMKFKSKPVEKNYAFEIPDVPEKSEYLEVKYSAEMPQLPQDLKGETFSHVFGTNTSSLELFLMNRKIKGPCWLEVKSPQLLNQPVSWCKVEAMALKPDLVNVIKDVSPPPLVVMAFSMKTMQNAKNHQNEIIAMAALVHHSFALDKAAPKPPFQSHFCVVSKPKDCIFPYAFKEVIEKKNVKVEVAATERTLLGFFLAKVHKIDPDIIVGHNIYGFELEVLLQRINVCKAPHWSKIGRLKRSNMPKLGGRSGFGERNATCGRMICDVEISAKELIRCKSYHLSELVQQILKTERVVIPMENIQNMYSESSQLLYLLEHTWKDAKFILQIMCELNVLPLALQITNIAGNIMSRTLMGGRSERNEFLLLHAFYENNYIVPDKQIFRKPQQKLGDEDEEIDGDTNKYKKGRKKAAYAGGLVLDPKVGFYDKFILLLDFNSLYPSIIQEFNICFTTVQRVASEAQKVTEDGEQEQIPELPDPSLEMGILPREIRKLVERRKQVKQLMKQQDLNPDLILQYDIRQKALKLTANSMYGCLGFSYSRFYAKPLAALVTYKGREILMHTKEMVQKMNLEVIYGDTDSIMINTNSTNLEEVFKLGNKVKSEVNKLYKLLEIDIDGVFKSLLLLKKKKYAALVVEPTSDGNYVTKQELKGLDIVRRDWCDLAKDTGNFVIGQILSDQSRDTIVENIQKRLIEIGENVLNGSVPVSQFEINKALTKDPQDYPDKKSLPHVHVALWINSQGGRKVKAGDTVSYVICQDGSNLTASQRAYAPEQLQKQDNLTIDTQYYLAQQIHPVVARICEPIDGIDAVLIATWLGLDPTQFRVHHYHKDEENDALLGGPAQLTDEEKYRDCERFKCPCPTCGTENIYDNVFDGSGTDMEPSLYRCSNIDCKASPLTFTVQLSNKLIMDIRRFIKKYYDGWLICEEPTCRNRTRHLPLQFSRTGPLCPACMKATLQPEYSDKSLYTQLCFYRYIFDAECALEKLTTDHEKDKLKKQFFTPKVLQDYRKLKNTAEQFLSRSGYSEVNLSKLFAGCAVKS

[4] = target: DNA polymerase beta (Homo sapiens, UniProt P06746); assay: Inhibition of human DNA polymerase beta
[5] = tested on: Dengue virus; assay: Irreversible inhibition of Dengue virus recombinant […] RNA dependent RNA polymerase under ultraviolet light irradiation

IC50 [1] [µM] | Structure (SMILES) | other results
> 20 | O=C(O)c1cccc(NS(=O)(=O)c2cccc(-c3cnn(Cc4ccccc4)c3)c2)c1 | 
> 20 | O=C(O)c1c(Cl)cccc1NS(=O)(=O)c1cccc(-c2cnn(Cc3ccccc3)c2)c1 | 
0.37 | O=C(O)c1ccc(F)cc1NS(=O)(=O)c1cccc(-c2cnn(Cc3ccccc3)c2)c1 | IC50 [2]: > 20 µM; IC50 [3]: > 20 µM; IC50 [4]: > 20 µM
0.7 | O=C(O)c1ccccc1NS(=O)(=O)c1cccc(-c2cnn(Cc3ccccc3)c2)c1 | IC50 [2]: > 20 µM; IC50 [3]: > 20 µM; IC50 [4]: > 20 µM
0.77 | O=C(O)c1ccc(Cl)cc1NS(=O)(=O)c1cccc(-c2cnn(Cc3ccccc3)c2)c1 | 
18 | O=C(O)c1cccc(Cl)c1NS(=O)(=O)c1cccc(-c2cnn(Cc3ccccc3)c2)c1 | 
> 20 | O=C(O)c1ccc(NS(=O)(=O)c2cccc(-c3cnn(Cc4ccccc4)c3)c2)cc1 | 
2.56 | O=C(O)c1cc(Cl)ccc1NS(=O)(=O)c1cccc(-c2cnn(Cc3ccccc3)c2)c1 | 
> 20 | O=S(=O)(Nc1ccccc1)c1cccc(-c2cnn(Cc3ccccc3)c2)c1 | 

Continued, compound first:

Structure (SMILES) | IC50 [1] [µM] | other results
O=C(O)c1ccc(F)cc1NS(=O)(=O)c1cccc(-c2cnn(Cc3ccc4ccccc4c3)c2)c1 | 0.26 | IC50 [2]: > 20 µM; IC50 [3]: > 20 µM; IC50 [4]: > 20 µM
O=C(O)c1ccccc1NS(=O)(=O)c1cccc(-c2cnn(Cc3ccc4ccccc4c3)c2)c1 | 0.37 | 
NC(=O)c1ccccc1NS(=O)(=O)c1cccc(-c2cnn(Cc3ccccc3)c2)c1 | > 20 | 
CC1=NN(c2cccc(S(=O)(=O)Nc3ccccc3C(=O)O)c2)C(=O)C1 | 7.2 | 
Cn1cc(-c2cccc(S(=O)(=O)Nc3ccccc3C(=O)O)c2)cn1 | > 20 | 
O=C(Nc1cccc(Cn2cc(-c3cccc(S(=O)(=O)Nc4ccccc4C(=O)O)c3)cn2)c1)c1ccc(C(=O)c2ccccc2)cc1 | 1.5 | Activity [5]: Active
COc1cc(NS(=O)(=O)c2cccc(-c3cnn(Cc4ccccc4)c3)c2)c(C(=O)O)cc1OC | > 20 | 
O=C(O)c1ccccc1NS(=O)(=O)c1cccc(-c2cnn(CCN3CCOCC3)c2)c1 | > 20 | 
CC(C)Cn1cc(-c2cccc(S(=O)(=O)Nc3ccccc3C(=O)O)c2)cn1 | > 20 | 
COC(=O)c1ccccc1NS(=O)(=O)c1cccc(-c2cnn(Cc3ccccc3)c2)c1 | > 20 | 
COc1ccc(C(=O)O)c(NS(=O)(=O)c2cccc(-c3cnn(Cc4ccccc4)c3)c2)c1 | 9.99 | 
O=C(O)c1ccccc1NS(=O)(=O)c1cccc(-c2cn[nH]c2)c1 | > 20 | 
CC(C)CCn1cc(-c2cccc(S(=O)(=O)Nc3ccccc3C(=O)O)c2)cn1 | 6.77 | 
